Results on 19 compounds are retold here after ChEMBL document CHEMBL1828518, “Arylazolylthioacetanilide. Part 8: Design, synthesis and biological evaluation of novel 2-(2-(2,4-dichlorophenyl)-2H-1,2,4-triazol-3-ylthio)-N-arylacetamides as potent HIV-1 inhibitors” (Eur J Med Chem, 2011).

In data set [1] the test system is Human immunodeficiency virus 1. The data set is described as follows: Antiviral activity against HIV-1 3B infected in human MT4 cells assessed as inhibition of virus-induced syncytium formation after 5 days by MTT assay. It is filed as functional, organism-based. The conditions noted are these: Human immunodeficiency virus 1, 3B, MT4, 120 h. Summed up: (§1)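 MT-4 cells (exponentially growing, spun 5 min at 1000 rpm, resuspended at 6 × 10⁵ cells/mL) infected with HIV-1 IIIB or HIV-2 ROD at 100–300 CCID50. Compounds added at infection in triplicate wells as serial fivefold dilutions, with untreated infected and mock-infected controls. Viability read by MTT at 540 and 690 nm after 5 days, from the median OD of three wells.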

The test system of data set [2] is Human immunodeficiency virus 2. The data set can be described thus: Antiviral activity against HIV-2 ROD infected in human MT4 cells assessed as inhibition of virus-induced syncytium formation after 5 days by MTT assay. It counts as functional, organism-based. To be noted: Human immunodeficiency virus 2, ISOLATE ROD, MT4, 120 h. Summed up: as §1
Data set [3] in a line: Cytotoxicity against human MT4 cells assessed as cell viability after 5 days by MTT assay. It is filed as cell-based. Summed up:
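MT-4 cells at 6 × 10⁵ cells/mL, mock-infected with culture medium and run in parallel with the antiviral plates. Test compounds given as serial fivefold dilutions in triplicate wells. After 5 days viability read by MTT reduction to formazan at 540 and 690 nm, using the median OD of three wells.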

The test system of data set [4] is Human immunodeficiency virus 1. The data set is described as follows: Antiviral activity against HIV-1 3B harboring RT Y181C mutant infected in human MT4 cells assessed as inhibition of virus-induced syncytium formation after 5 days by MTT assay. It is filed as functional, organism-based. Summed up:
(§2)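 Exponentially growing MT-4 cells, pelleted and resuspended at 6 × 10⁵ cells/mL, were infected with virus stock at 100-300 CCID50. Test compounds were added at infection as serial fivefold dilutions, in triplicate wells. After 5 days, viability was read by MTT reduction at 540 and 690 nm using the median OD of three wells.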

The subject of data set [5] is Human immunodeficiency virus 1. The data set can be described thus: Antiviral activity against HIV-1 3B harboring RT Y188L mutant infected in human MT4 cells assessed as inhibition of virus-induced syncytium formation after 5 days by MTT assay. It counts as functional, organism-based. The procedure, abridged:
as §2

Data set [6] concerns Human immunodeficiency virus 1. The data set is described as follows: Antiviral activity against HIV-1 3B harboring RT F227L and V106A mutant infected in human MT4 cells assessed as inhibition of virus-induced syncytium formation after 5 days by MTT assay. It is filed as functional, organism-based. The procedure, abridged:
as §2

Data set [7] concerns Human immunodeficiency virus 1. The data set is described as follows: Antiviral activity against HIV-1 3B harboring RT K103N and Y181C mutant infected in human MT4 cells assessed as inhibition of virus-induced syncytium formation after 5 days by MTT assay. It is filed as functional, organism-based. The procedure, abridged: as §2
Data set [8] has as its system Human immunodeficiency virus 1. The data set can be described thus: Ratio of EC50 for HIV-1 3B harboring RT K103N mutant infected in human MT4 cells to EC50 for wild type HIV-1 3B infected in human MT4 cells. It counts as functional. Summed up: (§3)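 Fold resistance is the EC50 against the drug-resistant strain divided by the EC50 against wild-type HIV-1 IIIB. Both values come from the same MT-4 assay: 5-day infection, MTT viability read-out, and serial fivefold compound dilutions in triplicate wells.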

Data set [9] has as its system Human immunodeficiency virus 1. The data set can be described thus: Ratio of EC50 for HIV-1 3B harboring RT E138K mutant infected in human MT4 cells to EC50 for wild type HIV-1 3B infected in human MT4 cells. It counts as functional. The procedure, abridged: as §3
The subject of data set [10] is Human immunodeficiency virus 1. The data set is described as follows: Ratio of EC50 for HIV-1 3B harboring RT L100I mutant infected in human MT4 cells to EC50 for wild type HIV-1 3B infected in human MT4 cells. It is filed as functional. The procedure, abridged: as §3
In data set [11] the test system is Human immunodeficiency virus 1. The data set is described as follows: Antiviral activity against HIV-1 3B harboring RT E138K mutant infected in human MT4 cells assessed as inhibition of virus-induced syncytium formation after 5 days by MTT assay. To be noted: Human immunodeficiency virus 1, 3B, MT4, 120 h. It counts as functional, organism-based. Summed up: as §2

For data set [12], the system named is Human immunodeficiency virus 1. The data set is described as follows: Antiviral activity against HIV-1 3B harboring RT K103N mutant infected in human MT4 cells assessed as inhibition of virus-induced syncytium formation after 5 days by MTT assay. It is filed as functional, organism-based. The conditions noted are these: Human immunodeficiency virus 1, 3B, MT4, 120 h. The procedure, abridged:
as §2

Data set [13] deals with Human immunodeficiency virus 1. The data set is described as follows: Antiviral activity against HIV-1 3B harboring RT L100I mutant infected in human MT4 cells assessed as inhibition of virus-induced syncytium formation after 5 days by MTT assay. It counts as functional, organism-based. The conditions noted are these: Human immunodeficiency virus 1, 3B, MT4, 120 h. Summed up:
as §2

Data set [14] is described as follows: Selectivity index, ratio of CC50 for human MT4 cells to EC50 for HIV-1 3B infected in human MT4 cells. The conditions noted are these: uninfected and infected with HIV-1 3B, read-out: Ratio CC50/EC50. It counts as toxicity, cell-based. The procedure, abridged:
(§4)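 Selectivity index calculated as CC50 divided by EC50. Both values come from MTT readings taken 5 days after infection, on mock-infected and virus-infected MT-4 cells run in parallel.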

Data set [15] is described as follows: Selectivity index, ratio of CC50 for human MT4 cells to EC50 for HIV-2 ROD infected in human MT4 cells. It counts as toxicity, cell-based. To be noted: uninfected and infected with HIV-2 ROD, read-out: Ratio CC50/EC50. The procedure, abridged: as §4

The source made the active and inactive calls. The calls are words filed in the database; no cut-off is given here.

Consider `Cc1ccc(NC(=O)CSc2ncnn2-c2ccc(Cl)cc2Cl)c([N+](=O)[O-])c1`, for which the EC50 in [1] and in data set [2] was more than 285 µM throughout. The CC50 at 120 h in [3] is more than 285 µM.

For `CC(C)Nc1cccnc1N1CCN(C(=O)c2cc3cc(NS(C)(=O)=O)ccc3[nH]2)CC1.CS(=O)(=O)O` [DELAVIRDINE MESYLATE], the inhibition entry in data set [4], in data set [5], in data set [6] and in data set [7] was “inactive” each time. Besides, the “Ratio EC50” value in [8] was 52.8; in [9], 1.9; in [10] it was 68.3. Moreover, the results for the EC50 in data set [11], in data set [12] and in data set [13] were 60 nM, 1720 nM and 2230 nM, respectively.

Consider `CCOC(=O)c1ccc(NC(=O)CSc2ncnn2-c2ccc(Cl)cc2Cl)cc1`, for which the EC50 in data set [1] and in data set [2] was more than 22.8 µM in each case. The CC50 at 120 h in data set [3] came out at 22.8 µM. Moreover, the selectivity ratio in data set [14] and in [15] was less than 1 in each case.

On to `O=c1[nH]cnc2c1ncn2[C@H]1CC[C@@H](CO)O1` [DIDANOSINE], for which the EC50 is 8.86 µM in [1] and 16 µM in [2]. The 50% cytotoxic concentration (CC50) at 120 h in [3] is more than 211 µM. For the same compound, the selectivity ratio in data set [14] was more than 24; in data set [15], more than 13.

As to `Cc1ccnc2c1NC(=O)c1cccnc1N2C1CC1` [NEVIRAPINE], the inhibition entry in data set [4], in data set [5], in data set [6] and in [7] was “inactive” each time. Also, the EC50 was 0.19 µM in data set [1]; more than 15 µM in data set [2]; 180 nM in data set [11]; 7250 nM in data set [12]; 1920 nM in [13]. In addition, in [3], the CC50 at 120 h was more than 15 µM.

Turning to `O=C(CSc1ncnn1-c1ccc(Cl)cc1Cl)Nc1ccc(Cl)cc1Cl`, the results for the EC50 in data set [1] and in data set [2] were 34.4 µM and more than 172 µM, respectively. Moreover, the CC50 at 120 h in [3] worked out at 172 µM. Further, the selectivity ratio is 5 in data set [14] and less than 1 in data set [15].

Regarding `COC(=O)c1ccc(NC(=O)CSc2ncnn2-c2ccc(Cl)cc2Cl)cc1`, the EC50 in data set [1] and in [2] was more than 26.3 µM each time. The CC50 at 120 h in data set [3] stood at 26.3 µM. Besides, the selectivity ratio in data set [14] and in data set [15] was less than 1 each time.

For `O=C(CSc1ncnn1-c1ccc(Cl)cc1Cl)Nc1ccc(Cl)cc1Br`, the EC50 in data set [1] and in [2] was more than 189 µM in each case. The CC50 at 120 h in data set [3] is 189 µM. The selectivity ratio in [14] and in [15] was less than 1 in each case.

Take `Nc1ccn([C@H]2CC[C@@H](CO)O2)c(=O)n1` [ZALCITABINE]: the EC50 in data set [1] turned out to be 0.75 µM; in data set [2] it was 0.88 µM. Also, the CC50 at 120 h in data set [3] is more than 94 µM. Besides, the figures for the selectivity ratio in data set [14] and in data set [15] were more than 127 and more than 108, respectively.

With `O=C(CSc1ncnn1-c1ccc(Cl)cc1Cl)Nc1ccccc1Br`, the inhibition entry in data set [4], in [5], in [6] and in [7] was “inactive” each time. Moreover, the “Ratio EC50” value in data set [8] came out at 1.9; in data set [9], 6.6; in data set [10], 6. The EC50 in data set [1] was 4.85 µM; in [2] it was more than 95.1 µM; in data set [11], 28200 nM; in [12], 8360 nM; in data set [13], 25700 nM. In data set [3], the CC50 at 120 h was determined as 95.1 µM. Besides, the values for the selectivity ratio in data set [14] and in data set [15] were 20 and less than 1, respectively.

On to `O=C(CSc1ncnn1-c1ccc(Cl)cc1Cl)Nc1ccccc1Cl`, for which the inhibition entry in data set [4], in data set [5], in [6] and in data set [7] was “inactive” in each case. The “Ratio EC50” value in data set [8] is on record as 2.8; in data set [9], 3.6; in data set [10], 3.7. Also, the concentration giving a half-maximal response (EC50) was 6.21 µM in data set [1]; more than 29.1 µM in data set [2]; 20900 nM in data set [11]; 16000 nM in data set [12]; 21400 nM in data set [13]. The CC50 at 120 h in [3] stood at 29.1 µM. For the same compound, the selectivity ratio in [14] is 5; in data set [15], less than 1.

Regarding `Cc1cc(C#N)cc(C)c1Oc1nc(Nc2ccc(C#N)cc2)nc(N)c1Br` [ETRAVIRINE], the inhibition entry in data set [4], in data set [5], in data set [6] and in data set [7] was “inactive” each time. For the same compound, the “Ratio EC50” value in data set [8] worked out at 0.62; in [9] it was 2.6; in data set [10] it was 1.54. Further, the EC50 came to 8 nM in [11], 1.84 nM in [12] and 4.6 nM in data set [13].

As for `Cc1cn([C@H]2C[C@H](N=[N+]=[N-])[C@@H](CO)O2)c(=O)[nH]c1=O` [ZIDOVUDINE], the inhibition result in data set [4], in [5], in data set [6] and in data set [7] was “inactive” in each case. Moreover, the “Ratio EC50” value is on record as 0.71 in [8], 1.4 in data set [9] and 0.32 in [10]. The EC50 was 0.0076 µM in data set [1]; 0.0033 µM in data set [2]; 20 nM in [11]; 11 nM in data set [12]; 4.9 nM in [13]. For the same compound, in data set [3], the half-maximal cytotoxic concentration (CC50) at 120 h was more than 88.3 µM. Also, the selectivity ratio in data set [14] is more than 11600; in data set [15] it was more than 28300.

Consider `NS(=O)(=O)c1ccc(NC(=O)CSc2nnc(Br)n2-c2ccc(C3CC3)c3ccccc23)c(Cl)c1`, for which the EC50 in [7] (Human immunodeficiency virus 1, 3B, MT4, 120 h) stood at 230 nM.

In the case of `O=C(CSc1ncnn1-c1ccc(Cl)cc1Cl)Nc1ccccc1F`, the EC50 in [1] and in data set [2] was more than 38.4 µM in each case. For the same compound, the CC50 at 120 h in data set [3] came out at 38.4 µM. Moreover, the selectivity ratio in [14] and in data set [15] was less than 1 throughout.

Take `Cc1ccccc1NC(=O)CSc1ncnn1-c1ccc(Cl)cc1Cl`: the EC50 was 32.4 µM in data set [1] and more than 106 µM in data set [2]. The CC50 at 120 h in data set [3] was 106 µM. Moreover, the figures for the selectivity ratio in [14] and in data set [15] were 3 and less than 1, respectively.

Regarding `CC(=O)c1ccc(NC(=O)CSc2ncnn2-c2ccc(Cl)cc2Cl)c(Br)c1`, the EC50 in data set [1] and in [2] was more than 114 µM throughout. In data set [3], the CC50 at 120 h amounted to 114 µM. The selectivity ratio in data set [14] and in data set [15] was less than 1 each time.

With `Cc1ccc(NC(=O)CSc2ncnn2-c2ccc(Cl)cc2Cl)c(Br)c1`, the EC50 in [1] and in data set [2] was more than 184 µM each time. In data set [3], the CC50 at 120 h was more than 184 µM.

For the compound `O=C1Nc2ccc(Cl)cc2[C@@](C#CC2CC2)(C(F)(F)F)O1` [EFAVIRENZ], the inhibition result in data set [4], in data set [5], in data set [6] and in [7] was “inactive” each time. Moreover, the results for the half-maximal effective concentration (EC50) in data set [11], in data set [12] and in data set [13] were 5.5 nM, 108 nM and 54 nM, respectively.
